Data set [1] deals with T1, Diacylglycerol O-acyltransferase 1 (Homo sapiens, UniProt O75907).
T1 sequence (O75907 whole entry): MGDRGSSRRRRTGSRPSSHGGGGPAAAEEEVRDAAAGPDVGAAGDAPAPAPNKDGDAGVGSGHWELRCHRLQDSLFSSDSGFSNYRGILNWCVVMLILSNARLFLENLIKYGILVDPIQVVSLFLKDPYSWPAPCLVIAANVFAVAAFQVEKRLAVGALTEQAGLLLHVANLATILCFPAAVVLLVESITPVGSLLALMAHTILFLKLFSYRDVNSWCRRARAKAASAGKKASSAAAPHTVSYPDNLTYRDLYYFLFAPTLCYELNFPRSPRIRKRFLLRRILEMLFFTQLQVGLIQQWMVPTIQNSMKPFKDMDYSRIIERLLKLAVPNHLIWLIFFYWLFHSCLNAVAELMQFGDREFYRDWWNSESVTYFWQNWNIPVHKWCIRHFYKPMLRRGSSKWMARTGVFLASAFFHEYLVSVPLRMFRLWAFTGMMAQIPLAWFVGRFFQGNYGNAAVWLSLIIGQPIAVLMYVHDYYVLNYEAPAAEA
Kind of data set: Inhibition of human recombinant DGAT1 expressed in baculovirus infected Sf9 cells after 60 mins by scintillation counting method.

Another data set concerns Mus musculus. Kind of data set: Antihyperlipidemic activity in C57BL/6J mouse assessed as inhibition of rise in plasma triglyceride level at 1 mg/kg, po administered 1 hr before lipid challenge. The class given is functional. The gist of the method:
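Fasted male C57Bl/6J mice (n = 10/group) were dosed orally at 1 mg/kg in 0.5% methylcellulose/1% DMSO (10 mL/kg), 1 h before a 100 µL corn oil or water bolus. Blood was taken by intracardiac puncture under isoflurane 1 h after the challenge, and plasma triglycerides were measured with a commercial kit. Inhibition of the TG rise was assessed against vehicle by one-way ANOVA with Dunnett test.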

A short description of data set [2]: Permeability across human Caco2 cell membrane. The class given is ADME, cell-based. The settings on record: Caco-2, read-out: permeability. Background: Caco-2 monolayers are a common model of the intestinal barrier.
Data set [3] is described as follows: Metabolic stability in mouse hepatic microsomes assessed as compound metabolism after 20 mins. It counts as ADME. To be noted: liver microsomes, read-out: Drug metabolism. The gist of the method: (§1)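 Compound was incubated for 20 min with human or mouse hepatic microsomal fraction. % liability is the disappearance of parent compound at the end of the incubation.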
(Microsomes from liver hold many membrane-bound enzymes, among them those of drug oxidation.)

Data set [4] in a line: Plasma concentration in C57BL/6J mouse at 1 mg/kg, po administered 1 hr before lipid challenge measured after 1 hr post dose. The class given is ADME, organism-based. Further details: dose 1 mg/kg, route oral.
Data set [5] can be described thus: Metabolic stability in human hepatic microsomes assessed as compound metabolism after 20 mins. It counts as ADME. The settings on record: liver microsomes, read-out: Drug metabolism. In outline:
as §1

We go through 8 molecules from ChEMBL document CHEMBL2010778, “Thiadiazoles as new inhibitors of diacylglycerol acyltransferase type 1” (Bioorg Med Chem Lett, 2012).

Each structure is given as a SMILES string.

`CS(=O)(=O)c1nnc(NC(=O)c2ccc([C@H]3CC[C@H](CC(=O)O)CC3)cc2)s1`: the half-inhibitory concentration (IC50) (as a rule, the concentration needed to halve the response being measured) in data set [1] was > 10 µM.

In the case of `O=C(O)C[C@H]1CC[C@H](c2ccc(C(=O)Nc3nnc(Cc4ccccc4)s3)cc2)CC1`, the inhibition in vivo (usually the drop in the measured response relative to a control, in per cent) at 1 mg/kg with Mus musculus is 95%. Further, the Papp in data set [2] is 112 nm/s. Further, the metabolised at 20 min in data set [3] was 5%; in data set [5], 0%. The concentration at 1 h in data set [4] came out at 0.0791 µg/mL.

As to `O=C(O)C[C@H]1CC[C@H](c2ccc(C(=O)Nc3nnc(Cc4cccc(F)c4)s3)cc2)CC1`, the inhibition in vivo at 1 mg/kg in the data set with Mus musculus turned out to be 107%. The Papp in data set [2] came to 120 nm/s. Also, the values for the metabolised at 20 min in data set [3] and in data set [5] were 10% and 1%, respectively.

With `O=C(O)C[C@H]1CC[C@H](c2ccc(C(=O)Nc3nnc(Cc4ccccc4F)s3)cc2)CC1`, the inhibition in vivo at 1 mg/kg in the data set on Mus musculus was determined as 120%. Moreover, the Papp in data set [2] is 75 nm/s. The metabolised at 20 min in data set [3] came out at 4%; in data set [5], 0%.

Regarding `O=C(O)C[C@H]1CC[C@H](c2ccc(C(=O)Nc3nnc(Cc4cccc(Cl)c4)s3)cc2)CC1`, the inhibition in vivo at 1 mg/kg in the data set with Mus musculus came to 101%. Besides, in data set [2], the Papp was 80 nm/s. Moreover, the metabolised at 20 min worked out at 14% in data set [3] and 6% in data set [5].

Take `CC(C)[C@H](NC(=O)c1ccc(-c2ccc(Nc3nnc(Cc4ccccc4)s3)cc2)cc1)C(=O)O`: the Papp in data set [2] came to 0.4 nm/s.

`CN(C(=O)c1ccc([C@H]2CC[C@H](CC(=O)O)CC2)cc1)c1nnc(Cc2ccccc2)s1`: the IC50 in data set [1] was > 10 µM.

Turning to `O=C(O)CC1CCC(c2ccc(Nc3nnc(Cc4ccccc4)s3)cc2)CC1` (mixture of isomers), the IC50 in data set [1] is > 10 µM.
